Data taken from ChEMBL document CHEMBL1944580, “Synthesis of novel sulfonamide-1,2,4-triazoles, 1,3,4-thiadiazoles and 1,3,4-oxadiazoles, as potential antibacterial and antifungal agents. Biological evaluation and conformational analysis studies” (2012).
In brackets after ≈: the same amount, converted by molar mass.

Experiments:
Staphylococcus aureus [1] = assay: Antibacterial activity against Staphylococcus aureus ATCC 6538 after 24 hrs by micro dilution method; format: functional; details: ATCC 6538, 24 h
Procedure, shortened: (§1)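 Microdilution MIC in 96-well plates. Bacterial suspensions adjusted in sterile saline to 1.0 × 10^5 CFU/ml, giving 1.0 × 10^4 cfu per well in LB broth. Compounds tested at up to 1 mg/ml. Plates incubated 24 h. MIC taken as the lowest concentration with no visible growth under a binocular microscope. OD at 655 nm was also read against a blank and the positive control. Streptomycin and ampicillin were the positive controls.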

Bacillus cereus [2] = assay: Antibacterial activity against Bacillus cereus clinical isolate after 24 hrs by micro dilution method; format: functional; procedure, shortened: as §1
Micrococcus flavus [3] = assay: Antibacterial activity against Micrococcus flavus ATCC 10240 after 24 hrs by micro dilution method; format: functional; details: ATCC 10240, 24 h; procedure, shortened: as §1
Listeria monocytogenes [4] = assay: Antibacterial activity against Listeria monocytogenes NCTC 7973 after 24 hrs by micro dilution method; format: functional; details: NCTC 7973, 24 h; procedure, shortened: as §1
Pseudomonas aeruginosa [5] = assay: Antibacterial activity against Pseudomonas aeruginosa ATCC 27853 after 24 hrs by micro dilution method; format: functional; details: ATCC 27853, 24 h; procedure, shortened: as §1
Enterobacter cloacae [6] = assay: Antibacterial activity against Enterobacter cloacae human isolate after 24 hrs by micro dilution method; format: functional; procedure, shortened: as §1
Salmonella typhimurium [7] = assay: Antibacterial activity against Salmonella Typhimurium ATCC 13311 after 24 hrs by micro dilution method; format: functional, Salmonella enterica subsp. enterica serovar Typhimurium; details: Salmonella enterica, ATCC 13311, 24 h; procedure, shortened: as §1
Escherichia coli [8] = assay: Antibacterial activity against Escherichia coli ATCC 35210 after 24 hrs by micro dilution method; format: functional; details: ATCC 35210, 24 h; procedure, shortened: as §1
Staphylococcus aureus [9] = assay: Antibacterial activity against Staphylococcus aureus ATCC 6538 treated for 24 hrs followed by sub-cultivated for 72 hrs by micro dilution method; format: functional
Procedure, shortened: (§2)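 2 µl from each well was serially subcultured into 100 µl fresh broth per well and incubated a further 72 h. MBC is the lowest concentration with no visible growth, taken as 99.5% killing of the original inoculum. Streptomycin and ampicillin were the positive controls.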

Bacillus cereus [10] = assay: Antibacterial activity against Bacillus cereus clinical isolate treated for 24 hrs followed by sub-cultivated for 72 hrs by micro dilution method; format: functional; procedure, shortened: as §2
Micrococcus flavus [11] = assay: Antibacterial activity against Micrococcus flavus ATCC 10240 treated for 24 hrs followed by sub-cultivated for 72 hrs by micro dilution method; format: functional; procedure, shortened: as §2
Listeria monocytogenes [12] = assay: Antibacterial activity against Listeria monocytogenes NCTC 7973 treated for 24 hrs followed by sub-cultivated for 72 hrs by micro dilution method; format: functional; procedure, shortened: as §2
Pseudomonas aeruginosa [13] = assay: Antibacterial activity against Pseudomonas aeruginosa ATCC 27853 treated for 24 hrs followed by sub-cultivated for 72 hrs by micro dilution method; format: functional; procedure, shortened: as §2
Enterobacter cloacae [14] = assay: Antibacterial activity against Enterobacter cloacae human isolate treated for 24 hrs followed by sub-cultivated for 72 hrs by micro dilution method; format: functional; procedure, shortened: as §2
Salmonella typhimurium [15] = assay: Antibacterial activity against Salmonella Typhimurium ATCC 13311 treated for 24 hrs followed by sub-cultivated for 72 hrs by micro dilution method; format: functional, Salmonella enterica subsp. enterica serovar Typhimurium; details: Salmonella enterica; procedure, shortened: as §2
Escherichia coli [16] = assay: Antibacterial activity against Escherichia coli ATCC 35210 treated for 24 hrs followed by sub-cultivated for 72 hrs by micro dilution method; format: functional; procedure, shortened: as §2
Talaromyces funiculosus [17] = assay: Antifungal activity against Penicillium funiculosum ATCC 36839 after 72 hrs by serial dilution method; format: functional; details: ATCC 36839, 72 h
Procedure, shortened: (§3)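 Modified microdilution MIC. Spores were washed from malt agar cultures with sterile 0.85% saline containing 0.1% Tween 80 and adjusted to about 1.0 × 10^5 per 100 µl well in malt broth. Compounds were dissolved in DMSO (1 mg/ml). Plates incubated 72 h at 28 °C. MIC is the lowest concentration with no visible growth under a binocular microscope. Bifonazole and ketoconazole were the references.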

Penicillium ochrochloron [18] = assay: Antifungal activity against Penicillium ochrochloron ATCC 9112 after 72 hrs by serial dilution method; format: functional; details: ATCC 9112, 72 h; procedure, shortened: as §3
Trichoderma viride [19] = assay: Antifungal activity against Trichoderma viride IAM 5061 after 72 hrs by serial dilution method; format: functional; details: IAM 5061, 72 h; procedure, shortened: as §3
Aspergillus fumigatus [20] = assay: Antifungal activity against Aspergillus fumigatus human isolate after 72 hrs by serial dilution method; format: functional; procedure, shortened: as §3
Aspergillus niger [21] = assay: Antifungal activity against Aspergillus niger ATCC 6275 after 72 hrs by serial dilution method; format: functional; details: ATCC 6275, 72 h; procedure, shortened: as §3
Aspergillus flavus [22] = assay: Antifungal activity against Aspergillus flavus ATCC 9643 after 72 hrs by serial dilution method; format: functional; details: ATCC 9643, 72 h; procedure, shortened: as §3
Aspergillus versicolor [23] = assay: Antifungal activity against Aspergillus versicolor ATCC 11730 after 72 hrs by serial dilution method; format: functional; details: ATCC 11730, 72 h; procedure, shortened: as §3
Fulvia fulva [24] = assay: Antifungal activity against Fulvia fulva after 72 hrs by serial dilution method; format: functional; procedure, shortened: as §3
Talaromyces funiculosus [25] = assay: Antifungal activity against Penicillium funiculosum ATCC 36839 treated for 72 hrs followed by sub-cultivated for 5 days by serial dilution method; format: functional
Procedure, shortened: (§4)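 MFC obtained after the 72 h, 28 °C malt-broth microdilution (spore inoculum about 1.0 × 10^5 per well, compounds from 1 mg/ml DMSO). 2 µl was serially subcultured into 100 µl broth per well and incubated a further 5 days at 28 °C. MFC is the lowest concentration with no visible growth, taken as 99.5% killing of the original inoculum.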

Penicillium ochrochloron [26] = assay: Antifungal activity against Penicillium ochrochloron ATCC 9112 treated for 72 hrs followed by sub-cultivated for 5 days by serial dilution method; format: functional; procedure, shortened: as §4
Trichoderma viride [27] = assay: Antifungal activity against Trichoderma viride IAM 5061 treated for 72 hrs followed by sub-cultivated for 5 days by serial dilution method; format: functional; procedure, shortened: as §4
Aspergillus fumigatus [28] = assay: Antifungal activity against Aspergillus fumigatus human isolate treated for 72 hrs followed by sub-cultivated for 5 days by serial dilution method; format: functional; procedure, shortened: as §4
Aspergillus niger [29] = assay: Antifungal activity against Aspergillus niger ATCC 6275 treated for 72 hrs followed by sub-cultivated for 5 days by serial dilution method; format: functional; procedure, shortened: as §4
Aspergillus flavus [30] = assay: Antifungal activity against Aspergillus flavus ATCC 9643 treated for 72 hrs followed by sub-cultivated for 5 days by serial dilution method; format: functional; procedure, shortened: as §4
Aspergillus versicolor [31] = assay: Antifungal activity against Aspergillus versicolor ATCC 11730 treated for 72 hrs followed by sub-cultivated for 5 days by serial dilution method; format: functional; procedure, shortened: as §4
Fulvia fulva [32] = assay: Antifungal activity against Fulvia fulva treated for 72 hrs followed by sub-cultivated for 5 days by serial dilution method; format: functional; procedure, shortened: as §4

MIC (Staphylococcus aureus [1]) | MIC (Bacillus cereus [2]) | MIC (Micrococcus flavus [3]) | MIC (Listeria monocytogenes [4]) | MIC (Pseudomonas aeruginosa [5]) | MIC (Enterobacter cloacae [6]) | MIC (Salmonella typhimurium [7]) | MIC (Escherichia coli [8]) | MIC (Talaromyces funiculosus [17]) | MIC (Penicillium ochrochloron [18]) | MIC (Trichoderma viride [19]) | MIC (Aspergillus fumigatus [20]) | Structure (SMILES) | MBC (Staphylococcus aureus [9]) | MBC (Bacillus cereus [10]) | MBC (Micrococcus flavus [11]) | MBC (Listeria monocytogenes [12]) | MBC (Pseudomonas aeruginosa [13]) | MBC (Enterobacter cloacae [14]) | MBC (Salmonella typhimurium [15]) | MBC (Escherichia coli [16]) | other results
270 µM (≈ 101 µg/mL) | 270 µM (≈ 101 µg/mL) | 270 µM (≈ 101 µg/mL) | 270 µM (≈ 101 µg/mL) | 270 µM (≈ 101 µg/mL) | 270 µM (≈ 101 µg/mL) | 270 µM (≈ 101 µg/mL) | 270 µM (≈ 101 µg/mL) | 140 µM (≈ 52.1 µg/mL) | 140 µM (≈ 52.1 µg/mL) | 70 µM (≈ 26.1 µg/mL) | 140 µM (≈ 52.1 µg/mL) | CNc1nnc(Cc2cc(OC)c(OC)cc2S(=O)(=O)N(C)C)s1 | 540 µM (≈ 201 µg/mL) | 270 µM (≈ 101 µg/mL) | 540 µM (≈ 201 µg/mL) | 540 µM (≈ 201 µg/mL) | 270 µM (≈ 101 µg/mL) | 270 µM (≈ 101 µg/mL) | 270 µM (≈ 101 µg/mL) | 270 µM (≈ 101 µg/mL) | MIC (Aspergillus niger [21]): 70 µM (≈ 26.1 µg/mL); MIC (Aspergillus flavus [22]): 140 µM (≈ 52.1 µg/mL); MIC (Aspergillus versicolor [23]): 270 µM (≈ 101 µg/mL); MIC (Fulvia fulva [24]): 70 µM (≈ 26.1 µg/mL); MFC (Talaromyces funiculosus [25]): 270 µM (≈ 101 µg/mL); MFC (Penicillium ochrochloron [26]): 270 µM (≈ 101 µg/mL); MFC (Trichoderma viride [27]): 130 µM (≈ 48.4 µg/mL); MFC (Aspergillus fumigatus [28]): 270 µM (≈ 101 µg/mL); MFC (Aspergillus niger [29]): 140 µM (≈ 52.1 µg/mL); MFC (Aspergillus flavus [30]): 270 µM (≈ 101 µg/mL); MFC (Aspergillus versicolor [31]): 540 µM (≈ 201 µg/mL); MFC (Fulvia fulva [32]): 70 µM (≈ 26.1 µg/mL)
520 µM (≈ 201 µg/mL) | 260 µM (≈ 100 µg/mL) | 260 µM (≈ 100 µg/mL) | 520 µM (≈ 201 µg/mL) | 260 µM (≈ 100 µg/mL) | 520 µM (≈ 201 µg/mL) | 260 µM (≈ 100 µg/mL) | 260 µM (≈ 100 µg/mL) | 130 µM (≈ 50.2 µg/mL) | 130 µM (≈ 50.2 µg/mL) | 70 µM (≈ 27.1 µg/mL) | 130 µM (≈ 50.2 µg/mL) | CCNc1nnc(Cc2cc(OC)c(OC)cc2S(=O)(=O)N(C)C)s1 | 520 µM (≈ 201 µg/mL) | 260 µM (≈ 100 µg/mL) | 520 µM (≈ 201 µg/mL) | 520 µM (≈ 201 µg/mL) | 260 µM (≈ 100 µg/mL) | 520 µM (≈ 201 µg/mL) | 260 µM (≈ 100 µg/mL) | 260 µM (≈ 100 µg/mL) | MIC (Aspergillus niger [21]): 130 µM (≈ 50.2 µg/mL); MIC (Aspergillus flavus [22]): 130 µM (≈ 50.2 µg/mL); MIC (Aspergillus versicolor [23]): 260 µM (≈ 100 µg/mL); MIC (Fulvia fulva [24]): 70 µM (≈ 27.1 µg/mL); MFC (Talaromyces funiculosus [25]): 260 µM (≈ 100 µg/mL); MFC (Penicillium ochrochloron [26]): 260 µM (≈ 100 µg/mL); MFC (Trichoderma viride [27]): 130 µM (≈ 50.2 µg/mL); MFC (Aspergillus fumigatus [28]): 260 µM (≈ 100 µg/mL); MFC (Aspergillus niger [29]): 260 µM (≈ 100 µg/mL); MFC (Aspergillus flavus [30]): 260 µM (≈ 100 µg/mL); MFC (Aspergillus versicolor [31]): 520 µM (≈ 201 µg/mL); MFC (Fulvia fulva [32]): 70 µM (≈ 27.1 µg/mL)
